Assay [1] has as its target T1, Tyrosine-protein phosphatase non-receptor type 1 (Homo sapiens) (UniProt P18031).
T1 sequence (whole entry): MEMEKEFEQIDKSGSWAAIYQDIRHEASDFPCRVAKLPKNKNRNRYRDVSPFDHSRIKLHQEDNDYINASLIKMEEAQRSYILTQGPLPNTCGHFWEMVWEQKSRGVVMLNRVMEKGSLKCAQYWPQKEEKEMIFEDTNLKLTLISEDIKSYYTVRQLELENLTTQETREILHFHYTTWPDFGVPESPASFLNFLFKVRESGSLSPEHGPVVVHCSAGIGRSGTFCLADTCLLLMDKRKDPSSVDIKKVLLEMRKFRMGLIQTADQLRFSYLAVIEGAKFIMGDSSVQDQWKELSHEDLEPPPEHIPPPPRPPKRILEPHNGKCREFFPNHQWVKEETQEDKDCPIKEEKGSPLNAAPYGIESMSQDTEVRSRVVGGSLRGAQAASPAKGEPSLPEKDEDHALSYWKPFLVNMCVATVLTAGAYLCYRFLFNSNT
The assay is described as follows: Inhibition of human recombinant PTP1B expressed in Escherichia coli TB1 assessed as residual activity at 40 uM. In a few lines:
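Single-point screen at 37 °C, pH 7.0: compound at 40 µM final (from 20 mM DMSO solution) in buffer with 2 mM pNPP. Reaction started with 0.16 µg human recombinant PTP-1B in 1 ml. p-Nitrophenol read at 400 nm. Residual activity given as % of DMSO control; quadruplicate.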

For assay [2], the target named is T1, Tyrosine-protein phosphatase non-receptor type 1 (Homo sapiens). The assay is described as follows: Reversible inhibition of human recombinant PTP1B expressed in Escherichia coli TB1 assessed as complete recovery of residual enzyme activity at 4 deg C at 100 uM after 1 hr.
Assay [3] has the same target. The assay is described as follows: Reversible inhibition of human recombinant PTP1B expressed in Escherichia coli TB1 assessed as complete recovery of residual enzyme activity at 37 deg C at 100 uM after 1 hr.
Assay [4] has the same target. Nature of the assay: Inhibition of human recombinant PTP1B expressed in Escherichia coli TB1-catalyzed hydrolysis of p-nitrophenyl phosphate assessed as decrease in hydrolysis rate by slow binding assay. In a few lines:
(§1)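 Time-course of pNPP hydrolysis by recombinant PTP-1B at several inhibitor concentrations, with p-nitrophenol release followed continuously at 400 nm. Initial rates and curve linearity examined, either without enzyme–inhibitor preincubation or after 30 min preincubation.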

The target is the same in assay [5]. Nature of the assay: Inhibition of human recombinant PTP1B expressed in Escherichia coli TB1-catalyzed hydrolysis of p-nitrophenyl phosphate assessed as decrease in hydrolysis rate preincubated for 30 mins by slow binding assay. Summed up:
as §1

Assay [6] deals with T2, Tyrosine-protein phosphatase non-receptor type 1 (Homo sapiens, UniProt P18031).
T2 sequence (P18031 whole entry): T1 sequence (whole entry)
The assay is described as follows: Inhibition of human recombinant PTP1B expressed in Escherichia coli TB1 assessed as residual activity. In a few lines:
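Tagged human PTP-1B produced in E. coli TB1 from pGEX-2T, affinity-purified, thrombin-cleaved, gel-filtered. Run at 37 °C, pH 7.0, in 0.075 M β,β-dimethylglutarate with 1 mM EDTA and 1 mM DTT, substrate 2 mM pNPP (Km). IC50 used varying inhibitor, 10 nM enzyme, KOH stop, p-nitrophenol at 400 nm. Fit of vi/vo versus concentration; quadruplicate.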

The target in assay [7] is T1, Tyrosine-protein phosphatase non-receptor type 1 (Homo sapiens). Nature of the assay: Inhibition of human recombinant PTP1B expressed in Escherichia coli TB1-catalyzed hydrolysis of p-nitrophenyl phosphate assessed as decrease in hydrolysis rate using 25 mM pNPP as substrate. Summed up: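 Rates at 37 °C, pH 7.0, with 25 mM pNPP (12.5-fold Km), with inhibitor at 2.5, 5.0, 10, 25, 50, 100 and 200 µM. Residual activity measured to test for partial inhibition; quadruplicate.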

For assay [8], the target named is T2, Tyrosine-protein phosphatase non-receptor type 1. Nature of the assay: Inhibition of human recombinant PTP1B expressed in Escherichia coli TB1 by double reciprocal plot analysis. Summed up:
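Initial hydrolysis rates at 37 °C, pH 7.0, across pNPP 0.5–40 mM, with several inhibitor concentrations (e.g. 0, 5, 10, 20, 30 µM). Data analysed as Lineweaver–Burk (1/v vs 1/[S]) plots to assign inhibition type; quadruplicate.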

A further assay concerns Rattus norvegicus. The assay is described as follows: Antihyperglycemic activity against STZ-nicotinamide-induced diabetes in overnight fasted Wistar rat assessed as decrease in glycemia at 100 mg/kg, administered intragastrically after 5 to 7 hrs by glucose oxidase method. In kind it is functional. In a few lines: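 Male Wistar rats (200–250 g) made diabetic by i.p. nicotinamide 110 mg/kg (saline), then 15 min later i.p. streptozotocin 65 mg/kg (citrate pH 4.5), after overnight fast; hyperglycemia confirmed at 72 h. Test compounds 100 mg/kg or glibenclamide 5 mg/kg given orally as 1% Tween 80 suspension, n = 5. Caudal vein glucose (glucose oxidase glucometer) at 0, 1, 3, 5, 7 h; % variation versus 0 h.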

Active and inactive are the calls of the source. The calls are words filed in the database; no cut-off is given here.

Broadly, the IC50 is the point on the concentration scale where inhibition reaches its midpoint. Usually Ki stands for a dissociation constant, usually derived from enzyme kinetics or from competition with a known ligand.

Turning to `CC(=O)Nc1ccc(S(=O)(=O)Nc2nc3ccc([N+](=O)[O-])cc3s2)cc1`, in [1], the result was inactive.
Regarding `CCOc1ccc2nc(NS(=O)(=O)c3ccc([N+](=O)[O-])cc3)sc2c1`, the outcome in assay [1], in [2], in [3], in [4], in assay [5] and in [7] was Active. Moreover, the IC50 in assay [6] was 40.9 µM. Besides, the Ki in assay [8] turned out to be 20.4 µM.
As to `COc1ccc2nc(NS(=O)(=O)c3ccc([N+](=O)[O-])cc3)sc2c1`, the result in assay [1] was inactive.
As for `CCOc1ccc2nc(NS(=O)(=O)c3ccc(Cl)cc3)sc2c1`, the result in assay [1] was inactive.
Consider `COc1ccc(Cl)cc1C(=O)NCCc1ccc(S(=O)(=O)NC(=O)NC2CCCCC2)cc1`, for which the outcome in the assay with Rattus norvegicus was Active.
As for `Cc1ccc2nc(NS(=O)(=O)c3ccc([N+](=O)[O-])cc3)sc2c1`, the result in assay [1], in [2], in assay [3], in assay [4], in assay [5] and in assay [7] was Active. The concentration for half-maximal inhibition (IC50) in [6] came to 19.5 µM. For the same compound, the Ki in assay [8] is 7.1 µM. Moreover, the Activity in the assay with Rattus norvegicus (route intragastric) is listed as 27%.
On to `O=[N+]([O-])c1ccc(S(=O)(=O)Nc2nc3ccc(Cl)cc3s2)cc1`, for which the outcome in assay [1] was inactive.

These data come from ChEMBL document CHEMBL1138628, “Synthesis, in vitro and computational studies of protein tyrosine phosphatase 1B inhibition of a small library of 2-arylsulfonylaminobenzothiazoles with antihyperglycemic activity” (Bioorg Med Chem, 2009).
